Source: ChEMBL document CHEMBL3098105, “7,7'-Diazaindirubin--a small molecule inhibitor of casein kinase 2 in vitro and in cells” (Bioorg Med Chem, 2014)

How the values were obtained:
[1] = biological target: Insulin-like growth factor 1 receptor (Homo sapiens) (UniProt P08069); test: Inhibition of IGF1-R (unknown origin) assessed as residual activity at 1 uM relative to control
[2] = biological target: Aurora kinase C (Homo sapiens) (UniProt Q9UQB9); test: Inhibition of Aurora-C (unknown origin) assessed as residual activity at 1 uM relative to control
Chain of Aurora kinase C (Homo sapiens) (Q9UQB9 whole entry): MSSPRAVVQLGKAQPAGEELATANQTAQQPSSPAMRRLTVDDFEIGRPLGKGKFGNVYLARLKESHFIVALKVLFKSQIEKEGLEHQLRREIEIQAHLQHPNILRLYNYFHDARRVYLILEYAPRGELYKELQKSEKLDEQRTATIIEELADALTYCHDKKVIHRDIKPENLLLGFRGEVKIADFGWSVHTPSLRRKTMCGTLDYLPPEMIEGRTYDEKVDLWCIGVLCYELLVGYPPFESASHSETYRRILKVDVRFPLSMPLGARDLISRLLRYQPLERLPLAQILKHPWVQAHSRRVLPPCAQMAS

[3] = biological target: T1, Aurora kinase A (Homo sapiens) (UniProt O14965); test: Inhibition of Aurora-A (unknown origin) assessed as residual activity at 1 uM relative to control
T1 sequence (whole entry): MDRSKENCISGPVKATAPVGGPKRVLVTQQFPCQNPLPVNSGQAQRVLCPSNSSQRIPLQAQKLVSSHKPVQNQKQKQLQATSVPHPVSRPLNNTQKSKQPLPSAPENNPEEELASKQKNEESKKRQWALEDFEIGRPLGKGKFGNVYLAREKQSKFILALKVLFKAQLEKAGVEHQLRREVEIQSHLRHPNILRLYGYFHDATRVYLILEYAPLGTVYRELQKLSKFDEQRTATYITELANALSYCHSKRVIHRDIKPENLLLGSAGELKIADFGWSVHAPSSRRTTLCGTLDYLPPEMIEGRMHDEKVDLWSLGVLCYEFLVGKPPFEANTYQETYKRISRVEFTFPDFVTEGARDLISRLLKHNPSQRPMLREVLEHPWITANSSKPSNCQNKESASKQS

[4] = tested on: ACHN; test: Antiproliferative activity against human ACHN cells after 3 days by sulforhodamine B assay; type: functional; settings: 72 h
Summary of the method: (§1)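 Tested in the NCI 60 cell line panel. GI50 is the concentration giving 50% inhibition of cell growth, and values are the mean of two series of tests.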

[5] = tested on: SK-MEL-2; test: Antiproliferative activity against human SK-MEL-2 cells after 3 days by sulforhodamine B assay; type: functional; settings: SK-MEL-2, 72 h; summary of the method: as §1
[6] = biological target: Serine/threonine-protein kinase 33 (Homo sapiens) (UniProt Q9BYT3); test: Inhibition of human STK33 assessed as residual activity at 1 uM relative to control
[7] = biological target: Serine/threonine-protein kinase Sgk1 (Homo sapiens) (UniProt O00141); test: Inhibition of human SGK assessed as residual activity at 1 uM relative to control
[8] = biological target: Tyrosine-protein kinase FRK (Homo sapiens) (UniProt P42685); test: Inhibition of human PTK5 assessed as residual activity at 1 uM relative to control
[9] = biological target: Serine/threonine-protein kinase PLK3 (Homo sapiens) (UniProt Q9H4B4); test: Inhibition of human Plk3 assessed as residual activity at 1 uM relative to control
[10] = biological target: Protein kinase C theta type (Homo sapiens) (UniProt Q04759); test: Inhibition of human PKCtheta assessed as residual activity at 1 uM relative to control
[11] = Antiproliferative activity against human HOP92 cells after 3 days by sulforhodamine B assay; type: functional; settings: HOP-92, 72 h; summary of the method: as §1
[12] = biological target: Protein kinase C delta type (Homo sapiens) (UniProt Q05655); test: Inhibition of human PKCdelta assessed as residual activity at 1 uM relative to control
[13] = biological target: Protein kinase C alpha type (Homo sapiens) (UniProt P17252); test: Inhibition of human PKCalpha assessed as residual activity at 1 uM relative to control
[14] = biological target: RAC-alpha serine/threonine-protein kinase (Homo sapiens) (UniProt P31749); test: Inhibition of human PKBalpha assessed as residual activity at 1 uM relative to control
[15] = biological target: Serine/threonine-protein kinase MARK2 (Homo sapiens) (UniProt Q7KZI7); test: Inhibition of human PAR1Balpha assessed as residual activity at 1 uM relative to control
[16] = biological target: Ribosomal protein S6 kinase beta-1 (Homo sapiens) (UniProt P23443); test: Inhibition of human p70S6K assessed as residual activity at 1 uM relative to control
[17] = biological target: Serine/threonine-protein kinase Nek11 (Homo sapiens) (UniProt Q8NG66); test: Inhibition of human NEK11 assessed as residual activity at 1 uM relative to control
Chain of Serine/threonine-protein kinase Nek11 (Homo sapiens) (Q8NG66 whole entry): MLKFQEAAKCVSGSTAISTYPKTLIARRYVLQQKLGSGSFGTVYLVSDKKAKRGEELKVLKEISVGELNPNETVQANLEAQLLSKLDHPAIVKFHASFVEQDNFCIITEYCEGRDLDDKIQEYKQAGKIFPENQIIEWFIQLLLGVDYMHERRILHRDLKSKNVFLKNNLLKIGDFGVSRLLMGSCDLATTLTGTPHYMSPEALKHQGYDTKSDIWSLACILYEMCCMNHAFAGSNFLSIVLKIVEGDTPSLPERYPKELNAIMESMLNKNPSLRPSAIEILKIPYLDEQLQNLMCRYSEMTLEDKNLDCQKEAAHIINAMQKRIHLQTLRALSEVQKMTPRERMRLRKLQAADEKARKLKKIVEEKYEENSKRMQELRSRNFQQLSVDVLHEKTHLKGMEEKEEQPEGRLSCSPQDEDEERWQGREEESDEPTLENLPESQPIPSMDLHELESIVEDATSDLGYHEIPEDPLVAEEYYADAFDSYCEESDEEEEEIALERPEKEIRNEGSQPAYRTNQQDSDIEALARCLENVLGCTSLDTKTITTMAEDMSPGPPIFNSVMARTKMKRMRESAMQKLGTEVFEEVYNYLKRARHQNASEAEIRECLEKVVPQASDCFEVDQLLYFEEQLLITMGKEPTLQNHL

[18] = biological target: Serine/threonine-protein kinase 24 (Homo sapiens) (UniProt Q9Y6E0); test: Inhibition of human MST3 assessed as residual activity at 1 uM relative to control
[19] = biological target: Fibroblast growth factor receptor 3 (Homo sapiens) (UniProt P22607); test: Inhibition of human FGFR3 assessed as residual activity at 1 uM relative to control
Chain of Fibroblast growth factor receptor 3 (Homo sapiens) (P22607 23-806 limits assumed): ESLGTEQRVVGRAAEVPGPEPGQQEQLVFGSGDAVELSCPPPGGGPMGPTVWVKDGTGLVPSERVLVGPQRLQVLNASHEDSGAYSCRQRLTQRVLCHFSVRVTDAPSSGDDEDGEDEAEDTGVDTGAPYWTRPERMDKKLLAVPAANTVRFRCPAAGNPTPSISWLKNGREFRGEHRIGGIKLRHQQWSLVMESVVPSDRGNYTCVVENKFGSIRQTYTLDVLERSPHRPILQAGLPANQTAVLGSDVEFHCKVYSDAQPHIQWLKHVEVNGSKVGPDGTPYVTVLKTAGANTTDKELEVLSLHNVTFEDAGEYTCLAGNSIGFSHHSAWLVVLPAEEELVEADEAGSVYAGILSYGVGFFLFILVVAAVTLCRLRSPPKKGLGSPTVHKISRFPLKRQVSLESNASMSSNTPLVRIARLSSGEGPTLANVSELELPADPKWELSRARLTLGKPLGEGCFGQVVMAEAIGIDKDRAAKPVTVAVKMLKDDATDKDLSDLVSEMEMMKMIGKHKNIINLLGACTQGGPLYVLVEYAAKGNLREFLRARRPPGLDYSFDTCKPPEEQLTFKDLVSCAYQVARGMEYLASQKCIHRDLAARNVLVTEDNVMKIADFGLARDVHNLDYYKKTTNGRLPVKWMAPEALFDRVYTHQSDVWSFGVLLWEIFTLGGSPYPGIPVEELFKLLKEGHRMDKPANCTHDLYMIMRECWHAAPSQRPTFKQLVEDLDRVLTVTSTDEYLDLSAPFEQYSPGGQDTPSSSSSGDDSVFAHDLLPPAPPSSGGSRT

[20] = biological target: Fibroblast growth factor receptor 1 (Homo sapiens) (UniProt P11362); test: Inhibition of human FGFR1 assessed as residual activity at 1 uM relative to control
[21] = biological target: Proto-oncogene tyrosine-protein kinase Src (Homo sapiens) (UniProt P12931); test: Inhibition of human cSRC assessed as residual activity at 1 uM relative to control
[22] = biological target: Tyrosine-protein kinase CSK (Homo sapiens) (UniProt P41240); test: Inhibition of human CSK assessed as residual activity at 1 uM relative to control
[23] = biological target: Serine/threonine-protein kinase BRSK1 (Homo sapiens) (UniProt Q8TDC3); test: Inhibition of human BrSK1 assessed as residual activity at 1 uM relative to control
[24] = biological target: Insulin-like growth factor 1 receptor (Homo sapiens) (UniProt P08069); test: Inhibition of IGF1-R (unknown origin) assessed as residual activity at 10 uM relative to control
[25] = biological target: T2, Serine/threonine-protein kinase Chk1 (Homo sapiens) (UniProt O14757); test: Inhibition of CHK1 (unknown origin) assessed as residual activity at 10 uM relative to control
T2 sequence (whole entry): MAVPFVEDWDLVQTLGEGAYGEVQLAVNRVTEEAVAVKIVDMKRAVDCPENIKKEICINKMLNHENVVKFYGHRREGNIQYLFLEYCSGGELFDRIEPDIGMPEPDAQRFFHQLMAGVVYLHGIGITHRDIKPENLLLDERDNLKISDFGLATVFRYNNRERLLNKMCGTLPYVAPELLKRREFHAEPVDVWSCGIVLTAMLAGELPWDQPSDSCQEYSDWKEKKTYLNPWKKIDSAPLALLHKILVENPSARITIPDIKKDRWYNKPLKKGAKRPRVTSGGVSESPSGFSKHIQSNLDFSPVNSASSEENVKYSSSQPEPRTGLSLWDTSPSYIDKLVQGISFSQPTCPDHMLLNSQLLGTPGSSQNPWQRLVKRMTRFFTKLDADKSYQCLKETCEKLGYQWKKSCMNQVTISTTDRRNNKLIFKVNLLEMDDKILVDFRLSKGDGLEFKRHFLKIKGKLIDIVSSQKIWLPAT

[26] = biological target: Serine/threonine-protein kinase B-raf (Homo sapiens) (UniProt P15056); test: Inhibition of wild type B-RAF (unknown origin) assessed as residual activity at 10 uM relative to control
Chain of Serine/threonine-protein kinase B-raf (Homo sapiens) (P15056 whole entry): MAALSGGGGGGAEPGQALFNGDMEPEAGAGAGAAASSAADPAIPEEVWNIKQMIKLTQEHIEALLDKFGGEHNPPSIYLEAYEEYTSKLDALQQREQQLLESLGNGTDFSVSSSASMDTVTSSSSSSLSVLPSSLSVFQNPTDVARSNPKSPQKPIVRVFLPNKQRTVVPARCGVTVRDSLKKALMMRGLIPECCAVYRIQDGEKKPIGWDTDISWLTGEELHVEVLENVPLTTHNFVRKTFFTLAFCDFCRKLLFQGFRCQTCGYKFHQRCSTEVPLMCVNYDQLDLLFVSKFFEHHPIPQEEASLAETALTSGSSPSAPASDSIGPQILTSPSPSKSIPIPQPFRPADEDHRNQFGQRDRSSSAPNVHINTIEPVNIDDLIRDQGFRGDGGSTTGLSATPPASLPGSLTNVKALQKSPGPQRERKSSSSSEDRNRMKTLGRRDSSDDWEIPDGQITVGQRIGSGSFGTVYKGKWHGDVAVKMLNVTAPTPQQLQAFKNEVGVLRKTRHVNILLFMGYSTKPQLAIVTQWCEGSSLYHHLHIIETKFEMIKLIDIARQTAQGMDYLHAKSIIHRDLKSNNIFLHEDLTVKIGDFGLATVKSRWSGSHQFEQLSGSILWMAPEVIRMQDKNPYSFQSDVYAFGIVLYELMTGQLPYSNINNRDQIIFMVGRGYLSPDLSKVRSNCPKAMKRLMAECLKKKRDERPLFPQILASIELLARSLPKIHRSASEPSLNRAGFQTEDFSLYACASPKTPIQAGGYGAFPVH

[27] = biological target: Aurora kinase B (Homo sapiens) (UniProt Q96GD4); test: Inhibition of Aurora-B (unknown origin) assessed as residual activity at 10 uM relative to control
Chain of Aurora kinase B (Homo sapiens) (Q96GD4 whole entry): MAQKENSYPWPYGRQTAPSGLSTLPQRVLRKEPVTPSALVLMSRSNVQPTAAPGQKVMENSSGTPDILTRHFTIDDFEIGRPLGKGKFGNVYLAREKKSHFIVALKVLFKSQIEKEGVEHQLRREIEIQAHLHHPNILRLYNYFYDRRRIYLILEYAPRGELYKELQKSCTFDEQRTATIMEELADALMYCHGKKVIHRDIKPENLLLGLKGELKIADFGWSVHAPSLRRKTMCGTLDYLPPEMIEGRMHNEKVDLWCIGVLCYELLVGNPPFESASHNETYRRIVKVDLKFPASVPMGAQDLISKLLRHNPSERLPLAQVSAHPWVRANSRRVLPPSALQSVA

[28] = biological target: Vascular endothelial growth factor receptor 2 (Homo sapiens) (UniProt P35968); test: Inhibition of VEGF-R2 (unknown origin) assessed as residual activity at 1 uM relative to control

Chain of Insulin-like growth factor 1 receptor (Homo sapiens) (P08069 31-736 limits assumed): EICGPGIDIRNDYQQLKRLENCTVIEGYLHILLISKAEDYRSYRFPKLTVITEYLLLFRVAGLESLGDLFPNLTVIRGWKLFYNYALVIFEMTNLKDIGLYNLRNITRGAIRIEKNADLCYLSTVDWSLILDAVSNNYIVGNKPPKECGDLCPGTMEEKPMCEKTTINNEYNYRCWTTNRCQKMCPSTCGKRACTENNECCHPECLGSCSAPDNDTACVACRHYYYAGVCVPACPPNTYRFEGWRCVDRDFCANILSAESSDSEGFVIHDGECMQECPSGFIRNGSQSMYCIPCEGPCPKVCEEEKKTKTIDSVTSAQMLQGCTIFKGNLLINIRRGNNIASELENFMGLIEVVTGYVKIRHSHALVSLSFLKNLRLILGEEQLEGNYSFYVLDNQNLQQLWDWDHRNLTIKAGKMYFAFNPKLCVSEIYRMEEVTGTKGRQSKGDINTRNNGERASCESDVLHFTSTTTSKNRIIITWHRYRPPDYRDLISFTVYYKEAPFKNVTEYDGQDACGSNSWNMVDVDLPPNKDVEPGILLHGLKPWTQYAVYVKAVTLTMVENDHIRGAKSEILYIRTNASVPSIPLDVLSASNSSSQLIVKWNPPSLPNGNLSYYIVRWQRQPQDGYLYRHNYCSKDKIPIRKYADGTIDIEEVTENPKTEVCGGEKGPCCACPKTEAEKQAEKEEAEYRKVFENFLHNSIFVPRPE
Chain of Insulin-like growth factor 1 receptor (Homo sapiens) (P08069 741-1367 limits assumed): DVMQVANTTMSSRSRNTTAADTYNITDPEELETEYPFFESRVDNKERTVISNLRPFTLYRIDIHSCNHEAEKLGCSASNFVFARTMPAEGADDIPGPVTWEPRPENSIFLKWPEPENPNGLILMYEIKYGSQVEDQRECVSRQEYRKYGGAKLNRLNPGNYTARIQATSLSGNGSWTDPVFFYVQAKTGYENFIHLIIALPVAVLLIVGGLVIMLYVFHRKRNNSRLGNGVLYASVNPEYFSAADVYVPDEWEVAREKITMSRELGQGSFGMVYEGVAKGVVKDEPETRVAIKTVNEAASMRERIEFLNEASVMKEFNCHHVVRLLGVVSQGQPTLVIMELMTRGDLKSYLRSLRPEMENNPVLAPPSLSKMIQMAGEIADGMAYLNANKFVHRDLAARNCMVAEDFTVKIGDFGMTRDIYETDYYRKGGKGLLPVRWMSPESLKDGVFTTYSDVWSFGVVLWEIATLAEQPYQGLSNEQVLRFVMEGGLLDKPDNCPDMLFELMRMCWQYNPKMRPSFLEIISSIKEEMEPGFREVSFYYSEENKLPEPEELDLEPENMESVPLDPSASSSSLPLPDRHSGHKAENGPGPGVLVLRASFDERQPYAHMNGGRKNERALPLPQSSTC

## O=C1Nc2ncccc2/C1=C1/Nc2ncccc2C1=O
[1]
  Activity: 94%
[2]
  Activity: 89%
[3]
  Activity: 85%
[4]
  GI50: 1480 nM
[5]
  GI50: 1710 nM
[6]
  Activity: 91%
[7]
  Activity: 88%
[8]
  Activity: 92%
[9]
  Activity: 104%
[10]
  Activity: 116%
[11]
  GI50: 3040 nM
[12]
  Activity: 126%
[13]
  Activity: 88%
[14]
  Activity: 94%
[15]
  Activity: 53%
[16]
  Activity: 133%
[17]
  Activity: 73%
[18]
  Activity: 113%
[19]
  Activity: 126%
[20]
  Activity: 101%
[21]
  Activity: 63%
[22]
  Activity: 122%
[23]
  Activity: 69%
[24]
  Activity: 94%
[25]
  Activity: 99%
[26]
  Activity: 94%
[27]
  Activity: 88%
[28]
  Activity: 93%
